The values that follow come from ChEMBL document CHEMBL1148462, “A novel class of phosphonate nucleosides. 9-[(1-phosphonomethoxycyclopropyl)methyl]guanine as a potent and selective anti-HBV agent” (J Med Chem, 2004).

In data set [1] the test system is HepG2. As to the kind of experiment: (§1) Compound tested for anti-HBV (hepatitis B virus) activity in HepG2 2.2.15 cell line. The data set is classed as functional. The settings on record: Homo sapiens. Put shortly: (§2)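 HBV-producing HepG2 2.2.15 cells cultured in DMEM/10% FBS with 400 μg/mL G418, seeded at 1.5 × 10⁴ cells/well and grown 2 days to 80–90% confluence. Medium then switched to 2% FBS. Compounds at 0–100 μM (fivefold steps) added every other day for 9 days. Day-10 supernatant boiled, serially diluted and HBV DNA quantified by TaqMan real-time PCR (40 cycles) to derive EC50.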

Data set [2] concerns HepG2. The experiment in a line: Cytotoxic activity in HepG2 2.2.15 cell line. Type of data set: functional. Particulars: Homo sapiens.
For data set [3], the system named is HepG2. The data set is described as §1. Type of data set: functional, cell-based. Particulars: Homo sapiens. Put shortly:
as §2

In data set [4] the test system is Human immunodeficiency virus 1. The experiment in a line: Concentration required for inhibition of replication of human immunodeficiency virus (HIV-1). Type of data set: functional.
For a further data set, the system named is Human alphaherpesvirus 1. The experiment in a line: […] of herpes simplex virus (HSV-1).
Data set [5] is described as follows: Oral bioavailability in rat. Type of data set: ADME, organism-based. The settings on record: in vivo.

What is called EC80 is the concentration needed for an effect of 80%. Higher therefore signals a need for much substance. By CC50 is commonly meant the concentration giving 50% cytotoxicity. Higher therefore signals better tolerance by the cells. What is called EC50 is the concentration needed to bring the measured effect to its halfway point. Low readings indicate an effect from little substance, high ones a need for much substance. A word on the bioavailability: it is dose-corrected exposure relative to a reference, in per cent. Higher therefore signals much systemic uptake.

In turn, `Nc1nc(Cl)c2ncn(CC3(OCP(=O)(O)O)CC3)c2n1` returned an EC80 in the data set on HepG2 [1] of 7.5 µM. Further, the half-maximal cytotoxic concentration (CC50) in the data set with HepG2 [2] was above 1000 µM. In the data set with HepG2 [3], the midpoint of the response, the EC50, lay at 1.5 µM.
In turn, `Nc1ncnc2c1ncn2CCOCP(=O)(O)O` [ADEFOVIR] came in with an EC80 in the data set on HepG2 [1] of 44 µM. Also, the EC50 in the data set on HepG2 [3] amounted to 2 µM.
For `Cc1cn(CC2(OCP(=O)(O)O)CC2)c(=O)[nH]c1=O`, in the data set on HepG2 [2], the 50% cytotoxic concentration (CC50) was above 1000 µM. Besides, the half-maximal effective concentration (EC50) with HepG2 [3] is above 30 µM.
For `Nc1nc(O)c2ncn(CC3(OCP(=O)(O)O)CC3)c2n1` [LB80317], the 80% effect concentration (EC80) with HepG2 [1] came to 2.3 µM. Besides, in the data set on HepG2 [2], the CC50 was above 1000 µM. In the data set on HepG2 [3], this molecule displayed an EC50 of 0.5 µM. Further, the Inhibition (in data set [4]; in the data set with Human alphaherpesvirus 1) was above 30 µM each time.
In the data set with HepG2 [1], `CCOc1nc(N)nc2c1ncn2CC1(OCP(=O)(O)O)CC1` gave a concentration for an effect of 80% (EC80) of 3 µM. For the same molecule, the CC50 with HepG2 [2] was above 1000 µM. The molecule further displayed an EC50 in the data set on HepG2 [3] of 0.5 µM.
With `Nc1ncc2ncn(CC3(OCP(=O)(O)O)CC3)c2n1` [BESIFOVIR], the bioavailability in data set [5] is above 5%. In addition, the cytotoxic concentration (CC50) in the data set with HepG2 [2] is above 1000 µM. In the data set on HepG2 [3], this molecule registered an EC50 of 4 µM.
With `CCNc1nc(N)nc2c1ncn2CC1(OCP(=O)(O)O)CC1`, the half-maximal cytotoxic concentration (CC50) with HepG2 [2] is above 1000 µM. The same molecule had an EC50 in the data set on HepG2 [3] above 30 µM.
As to `Nc1ncnc2c1ncn2CC1(OCP(=O)(O)O)CC1`, the cytotoxic concentration (CC50) in the data set with HepG2 [2] was above 1000 µM. The response in the data set with HepG2 [3] was half-maximal at 8 µM (EC50).
For `Cc1nc(N)nc2c1ncn2CC1(OCP(=O)(O)O)CC1`, the CC50 in the data set with HepG2 [2] was above 1000 µM. The molecule further had an EC50 in the data set with HepG2 [3] of 8 µM.
